≈ marks a conversion by molar mass, not a printed value. *1 amine or outer side, *2 acyl side, *3 side chain or, on linkers, in order; H or OH if unused. Where a SMILES comes first, the peptide text is derived from it. Bridges are numbered along the chain shown (N, C = ends). [ ]: non-standard residue; d: D form. The star is where a group is joined. pTerphenylCO(4''-OnC5H11) = CCCCCOc1ccc(-c2ccc(-c3ccc(C(=O)*)cc3)cc2)cc1; Orn(4R-OH,5R-OH) = O=C([C@H](C[C@@H](O)[C@@H](O)N[*:3])N[*:1])[*:2]; hTyr(3S-OH,4S-OH) = N[C@H](C(=O)O)[C@H](O)[C@@H](O)c1ccc(O)cc1; Pro(3S-OH,4S-Me) = C[C@H]1CN[C@H](C(=O)O)[C@H]1O; Hyp = O=C(O)[C@@H]1C[C@@H](O)CN1
Key:
Assay type in all cases: functional
Hortaea werneckii = experiment: Antimicrobial activity against Hortaea werneckii by broth microdilution method
[1] = Antimicrobial activity against Hormographiella aspergillata by broth microdilution method; details: Coprinopsis cinerea
Outline: (§1)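 Filamentous fungus clinical isolates tested by the AFST-EUCAST reference broth microdilution method for moulds. For echinocandins, the endpoint was the minimum effective concentration: the lowest drug concentration giving aberrant hyphal growth, read with an inverted microscope.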

Candida tropicalis = experiment: Antimicrobial activity against Candida tropicalis by broth microdilution method
Outline: (§2)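 Clinical isolates from human patients, tested by broth microdilution using the AFST-EUCAST reference procedure for fermentative yeasts. The MIC was read per that reference method.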

Aspergillus = experiment: Antimicrobial activity against Aspergillus spp. by broth microdilution method
Outline: (§3)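 Clinical mould isolates, tested by broth microdilution using the AFST-EUCAST reference method for filamentous fungi. For echinocandins, the endpoint was the minimum effective concentration: the lowest drug concentration giving aberrant hyphal growth, read with an inverted microscope.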

Trichoderma = experiment: Antimicrobial activity against Trichoderma spp. by broth microdilution method; outline: as §1
Trichosporon = experiment: Antimicrobial activity against Trichosporon spp. by broth microdilution method
Outline: (§4)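 Nonfermentative yeast clinical isolates (Rhodotorula, Trichosporon) tested by broth microdilution. The EUCAST yeast recommendations were followed strictly, with one minor modification to improve growth. MIC was read as the endpoint.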

Trichosporon jirovecii = experiment: Antimicrobial activity against Trichosporon jirovecii by broth microdilution method; details: Cutaneotrichosporon jirovecii; outline: as §4
Debaryomyces hansenii = experiment: Antimicrobial activity against Candida famata by broth microdilution method; outline: as §2
Cladosporium = experiment: Antimicrobial activity against Cladosporium spp. by broth microdilution method; outline: as §3
Aspergillus nidulans = experiment: Antimicrobial activity against Aspergillus nidulans by broth microdilution method; outline: as §3
Yarrowia lipolytica = experiment: Antimicrobial activity against Yarrowia lipolytica by broth microdilution method
Aspergillus terreus = experiment: Antimicrobial activity against Aspergillus terreus by broth microdilution method; outline: as §3
Wickerhamomyces anomalus = experiment: Antimicrobial activity against Candida pelliculosa by broth microdilution method; details: Hansenula anomala; outline: as §2
Trichosporon inkin = experiment: Antimicrobial activity against Trichosporon inkin by broth microdilution method; outline: as §4
Fusarium proliferatum = experiment: Antimicrobial activity against Fusarium proliferatum by broth microdilution method; outline: as §3
Trichosporon domesticum = experiment: Antimicrobial activity against Trichosporon mycotoxinivorans by broth microdilution method; details: Apiotrichum domesticum
Outline: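 Spanish human clinical isolates were tested as nonfermentative yeasts by broth microdilution. The method strictly followed the EUCAST recommendations, with a minor modification to improve growth, and the read-out was the MIC.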

[2] = test system: Kazachstania pintolopesii; experiment: Antimicrobial activity against Candida pintolopesii by broth microdilution method; details: Arxiozyma pintolopesii; outline: as §2
Mucor = experiment: Antimicrobial activity against Mucor spp.by broth microdilution method; outline: as §1
[3] = Antimicrobial activity against Rhizopus microsporus by broth microdilution method; outline: as §1
Ustilago = experiment: Antimicrobial activity against Ustilago spp by broth microdilution method
Coprinellus domesticus = experiment: Antimicrobial activity against Hormographiella verticillata by broth microdilution method; outline: as §1
Exophiala dermatitidis = experiment: Antimicrobial activity against Exophiala dermatitidis by broth microdilution method
Aspergillus flavus = experiment: Antimicrobial activity against Aspergillus flavus by broth microdilution method; outline: as §3
Fusarium equiseti = experiment: Antimicrobial activity against Fusarium equiseti by broth microdilution method; outline: as §3
[4] = test system: Cunninghamella bertholletiae; experiment: Antimicrobial activity against Cunninghamella bertholletiae by broth microdilution method; outline: as §3
Nakaseomyces glabratus = experiment: Antimicrobial activity against Candida glabrata by broth microdilution method; outline: as §2
Candida parapsilosis = experiment: Antimicrobial activity against Candida parapsilosis by broth microdilution method; details: Lodderomyces parapsilosis; outline: as §2
Beauveria bassiana = experiment: Antimicrobial activity against Beauveria bassiana by broth microdilution method; outline: as §3
Penicillium = experiment: Antimicrobial activity against Penicillium spp. by broth microdilution method; outline: as §1
Paecilomyces variotii = experiment: Antimicrobial activity against Paecilomyces variotii by broth microdilution method; outline: as §1
Alternaria alternata = experiment: Antimicrobial activity against Alternaria alternata by broth microdilution method; outline: as §3
Fusarium verticillioides = experiment: Antimicrobial activity against Fusarium verticillioides by broth microdilution method; outline: as §1
Candida metapsilosis = experiment: Antimicrobial activity against Candida metapsilosis by broth microdilution method; details: Lodderomyces metapsilosis; outline: as §2
Aspergillus fumigatus = experiment: Antimicrobial activity against Aspergillus fumigatus by broth microdilution method; outline: as §3
Diutina rugosa = experiment: Antimicrobial activity against Candida rugosa by broth microdilution method; outline: as §2
Trichosporon dermatis = experiment: Antimicrobial activity against Trichosporon dermatis by broth microdilution method; details: Cutaneotrichosporon dermatis; outline: as §4
Candida orthopsilosis = experiment: Antimicrobial activity against Candida orthopsilosis by broth microdilution method; details: Lodderomyces orthopsilosis; outline: as §2
Aspergillus ustus = experiment: Antimicrobial activity against Aspergillus ustus by broth microdilution method; outline: as §3
Rhizopus arrhizus = experiment: Antimicrobial activity against Rhizopus oryzae by broth microdilution method; outline: as §1
Rhodotorula glutinis = experiment: Antimicrobial activity against Rhodotorula glutinis by broth microdilution method; outline: as §4
[5] = test system: Cladophialophora bantiana; experiment: Antimicrobial activity against Cladophialophora bantiana by broth microdilution method; outline: as §3
Saksenaea vasiformis = experiment: Antimicrobial activity against Saksenaea vasiformis by broth microdilution method; outline: as §1
[6] = test system: Meyerozyma guilliermondii; experiment: Antimicrobial activity against Candida guilliermondii by broth microdilution method; outline: as §2
Rhodotorula mucilaginosa = experiment: Antimicrobial activity against Rhodotorula mucilaginosa by broth microdilution method; outline: as §4
Acremonium sp. = experiment: Antimicrobial activity against Acremonium sp.by broth microdilution method; outline: as §3

SMILES: CCCCCOc1ccc(-c2ccc(-c3ccc(C(=O)N[C@H]4C[C@@H](O)[C@@H](O)NC(=O)[C@@H]5[C@@H](O)[C@@H](C)CN5C(=O)[C@H]([C@@H](C)O)NC(=O)[C@H]([C@H](O)[C@@H](O)c5ccc(O)cc5)NC(=O)[C@@H]5C[C@@H](O)CN5C(=O)[C@H]([C@@H](C)O)NC4=O)cc3)cc2)cc1 [ANIDULAFUNGIN] ({pTerphenylCO(4''-OnC5H11)}-[Orn(4R-OH,5R-OH)]T[Hyp][hTyr(3S-OH,4S-OH)]T[Pro(3S-OH,4S-Me)]; lactam 1-C)
- MIC50 (Hortaea werneckii): 0.03 µg/mL (≈ 0.0263 µM)
- MIC90 (Hortaea werneckii): 0.06 µg/mL (≈ 0.0526 µM)
- MIC50 [1]: > 16 µg/mL
- MIC90 [1]: > 16 µg/mL
- MIC50 (Candida tropicalis): 0.03 µg/mL (≈ 0.0263 µM)
- MIC90 (Candida tropicalis): 0.03 µg/mL (≈ 0.0263 µM)
- MIC50 (Aspergillus): 0.06 µg/mL (≈ 0.0526 µM)
- MIC90 (Aspergillus): 0.25 µg/mL (≈ 0.219 µM)
- MIC50 (Trichoderma): > 16 µg/mL
- MIC90 (Trichoderma): > 16 µg/mL
- MIC50 (Trichosporon): > 16 µg/mL
- MIC90 (Trichosporon): > 16 µg/mL
- MIC50 (Trichosporon jirovecii): > 16 µg/mL
- MIC90 (Trichosporon jirovecii): > 16 µg/mL
- MIC50 (Debaryomyces hansenii): 0.06 µg/mL (≈ 0.0526 µM)
- MIC90 (Debaryomyces hansenii): 0.25 µg/mL (≈ 0.219 µM)
- MIC50 (Cladosporium): 0.03 µg/mL (≈ 0.0263 µM)
- MIC90 (Cladosporium): 0.06 µg/mL (≈ 0.0526 µM)
- MIC50 (Aspergillus nidulans): 0.03 µg/mL (≈ 0.0263 µM)
- MIC90 (Aspergillus nidulans): 0.25 µg/mL (≈ 0.219 µM)
- MIC50 (Yarrowia lipolytica): 0.06 µg/mL (≈ 0.0526 µM)
- MIC90 (Yarrowia lipolytica): 0.12 µg/mL (≈ 0.105 µM)
- MIC50 (Aspergillus terreus): 0.03 µg/mL (≈ 0.0263 µM)
- MIC90 (Aspergillus terreus): 0.03 µg/mL (≈ 0.0263 µM)
- MIC50 (Wickerhamomyces anomalus): 0.06 µg/mL (≈ 0.0526 µM)
- MIC90 (Wickerhamomyces anomalus): 0.25 µg/mL (≈ 0.219 µM)
- MIC50 (Trichosporon inkin): > 16 µg/mL
- MIC90 (Trichosporon inkin): > 16 µg/mL
- MIC50 (Fusarium proliferatum): > 16 µg/mL
- MIC90 (Fusarium proliferatum): > 16 µg/mL
- MIC50 (Trichosporon domesticum): > 16 µg/mL
- MIC90 (Trichosporon domesticum): > 16 µg/mL
- MIC50 [2]: 0.06 µg/mL (≈ 0.0526 µM)
- MIC90 [2]: 0.25 µg/mL (≈ 0.219 µM)
- MIC50 (Mucor): > 16 µg/mL
- MIC90 (Mucor): > 16 µg/mL
- MIC50 [3]: > 16 µg/mL
- MIC90 [3]: > 16 µg/mL
- MIC50 (Ustilago): > 16 µg/mL
- MIC90 (Ustilago): > 16 µg/mL
- MIC50 (Coprinellus domesticus): > 16 µg/mL
- MIC90 (Coprinellus domesticus): > 16 µg/mL
- MIC50 (Exophiala dermatitidis): 0.03 µg/mL (≈ 0.0263 µM)
- MIC90 (Exophiala dermatitidis): 0.06 µg/mL (≈ 0.0526 µM)
- MIC50 (Aspergillus flavus): > 16 µg/mL
- MIC90 (Aspergillus flavus): > 16 µg/mL
- MIC50 (Fusarium equiseti): > 16 µg/mL
- MIC90 (Fusarium equiseti): > 16 µg/mL
- MIC50 [4]: > 16 µg/mL
- MIC90 [4]: > 16 µg/mL
- MIC50 (Nakaseomyces glabratus): 0.03 µg/mL (≈ 0.0263 µM)
- MIC90 (Nakaseomyces glabratus): 0.03 µg/mL (≈ 0.0263 µM)
- MIC50 (Candida parapsilosis): 1 µg/mL (≈ 0.877 µM)
- MIC90 (Candida parapsilosis): 2 µg/mL (≈ 1.75 µM)
- MIC50 (Beauveria bassiana): > 16 µg/mL
- MIC90 (Beauveria bassiana): > 16 µg/mL
- MIC50 (Penicillium): 0.03 µg/mL (≈ 0.0263 µM)
- MIC90 (Penicillium): 0.03 µg/mL (≈ 0.0263 µM)
- MIC50 (Paecilomyces variotii): 0.03 µg/mL (≈ 0.0263 µM)
- MIC90 (Paecilomyces variotii): 0.03 µg/mL (≈ 0.0263 µM)
- MIC50 (Alternaria alternata): 0.06 µg/mL (≈ 0.0526 µM)
- MIC90 (Alternaria alternata): > 16 µg/mL
- MIC50 (Fusarium verticillioides): > 16 µg/mL
- MIC90 (Fusarium verticillioides): > 16 µg/mL
- MIC50 (Candida metapsilosis): 0.06 µg/mL (≈ 0.0526 µM)
- MIC90 (Candida metapsilosis): 0.25 µg/mL (≈ 0.219 µM)
- MIC50 (Aspergillus fumigatus): 0.03 µg/mL (≈ 0.0263 µM)
- MIC90 (Aspergillus fumigatus): 0.03 µg/mL (≈ 0.0263 µM)
- MIC50 (Diutina rugosa): 0.06 µg/mL (≈ 0.0526 µM)
- MIC90 (Diutina rugosa): 0.25 µg/mL (≈ 0.219 µM)
- MIC50 (Trichosporon dermatis): > 16 µg/mL
- MIC90 (Trichosporon dermatis): > 16 µg/mL
- MIC50 (Candida orthopsilosis): 0.06 µg/mL (≈ 0.0526 µM)
- MIC90 (Candida orthopsilosis): 0.25 µg/mL (≈ 0.219 µM)
- MIC50 (Aspergillus ustus): 0.06 µg/mL (≈ 0.0526 µM)
- MIC90 (Aspergillus ustus): 0.25 µg/mL (≈ 0.219 µM)
- MIC50 (Rhizopus arrhizus): > 16 µg/mL
- MIC90 (Rhizopus arrhizus): > 16 µg/mL
- MIC50 (Rhodotorula glutinis): > 16 µg/mL
- MIC90 (Rhodotorula glutinis): > 16 µg/mL
- MIC50 [5]: 0.03 µg/mL (≈ 0.0263 µM)
- MIC90 [5]: 0.06 µg/mL (≈ 0.0526 µM)
- MIC50 (Saksenaea vasiformis): > 16 µg/mL
- MIC90 (Saksenaea vasiformis): > 16 µg/mL
- MIC50 [6]: 1 µg/mL (≈ 0.877 µM)
- MIC90 [6]: 8 µg/mL (≈ 7.02 µM)
- MIC50 (Rhodotorula mucilaginosa): > 16 µg/mL
- MIC90 (Rhodotorula mucilaginosa): > 16 µg/mL
- MIC50 (Acremonium sp.): 0.03 µg/mL (≈ 0.0263 µM)
- MIC90 (Acremonium sp.): 0.03 µg/mL (≈ 0.0263 µM)

Reference: ChEMBL document CHEMBL1649165, “Activity profile in vitro of micafungin against Spanish clinical isolates of common and emerging species of yeasts and molds” (2009)
